What was measured:
[1] = Biodistribution in NMRI mouse urine at 3.7 MBq/mL, iv after 2 mins by gamma counting; assay type: ADME, organism-based; settings: in vivo
Outline: (§1)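 Male NMRI mice (30-40 g) anaesthetised with 0.1 mL ip Hypnorm (fentanyl citrate 63 µg/mL, fluanisone 2 mg/mL). Each received 0.1 mL of HPLC-purified 18F tracer, diluted in 0.9% NaCl to 3.7 MBq/mL (ethanol ≤10%, THF ≤0.02%), via tail vein. Killed by decapitation at 2 or 60 min; blood and organs weighed and γ-counted. Background-corrected, expressed as %ID or %ID/g.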

[2] = Biodistribution in NMRI mouse urine at 3.7 MBq/mL, iv after 60 mins by gamma counting; assay type: ADME, organism-based; settings: in vivo, 1 h; outline: as §1
[3] = test system: Kidney; assay: Biodistribution in NMRI mouse kidney at 3.7 MBq/mL, iv after 60 mins by gamma counting; assay type: ADME, organism-based; settings: in vivo, 1 h; outline: as §1
[4] = test system: Kidney; assay: Biodistribution in NMRI mouse kidney assessed per gram of tissue at 3.7 MBq/mL, iv after 2 mins by gamma counting; assay type: ADME, organism-based; settings: in vivo; outline: as §1
[5] = test system: Kidney; assay: Biodistribution in NMRI mouse kidney assessed per gram of tissue at 3.7 MBq/mL, iv after 60 mins by gamma counting; assay type: ADME, organism-based; settings: in vivo, 1 h; outline: as §1
[6] = test system: Liver; assay: Biodistribution in NMRI mouse liver at 3.7 MBq/mL, iv after 2 mins by gamma counting; assay type: ADME, organism-based; settings: in vivo; outline: as §1
[7] = test system: Liver; assay: Biodistribution in NMRI mouse liver at 3.7 MBq/mL, iv after 60 mins by gamma counting; assay type: ADME, organism-based; settings: in vivo, 1 h; outline: as §1
[8] = test system: Liver; assay: Biodistribution in NMRI mouse liver assessed per gram of tissue at 3.7 MBq/mL, iv after 2 mins by gamma counting; assay type: ADME, organism-based; settings: in vivo; outline: as §1
[9] = test system: Liver; assay: Biodistribution in NMRI mouse liver assessed per gram of tissue at 3.7 MBq/mL, iv after 60 mins by gamma counting; assay type: ADME, organism-based; settings: in vivo, 1 h; outline: as §1
[10] = Biodistribution in NMRI mouse spleen/pancreas at 3.7 MBq/mL, iv after 2 mins by gamma counting; assay type: ADME, organism-based; settings: in vivo; outline: as §1
[11] = Biodistribution in NMRI mouse spleen/pancreas at 3.7 MBq/mL, iv after 60 mins by gamma counting; assay type: ADME, organism-based; settings: in vivo, 1 h; outline: as §1
[12] = Biodistribution in NMRI mouse spleen/pancreas assessed per gram of tissue at 3.7 MBq/mL, iv after 2 mins by gamma counting; assay type: ADME, organism-based; settings: in vivo; outline: as §1
[13] = Biodistribution in NMRI mouse spleen/pancreas assessed per gram of tissue at 3.7 MBq/mL, iv after 60 mins by gamma counting; assay type: ADME, organism-based; settings: in vivo, 1 h; outline: as §1
[14] = test system: Lung; assay: Biodistribution in NMRI mouse lung at 3.7 MBq/mL, iv after 2 mins by gamma counting; assay type: ADME, organism-based; settings: in vivo
[15] = test system: Lung; assay: Biodistribution in NMRI mouse lung at 3.7 MBq/mL, iv after 60 mins by gamma counting; assay type: ADME, organism-based; settings: in vivo, 1 h; outline: as §1
[16] = test system: Lung; assay: Biodistribution in NMRI mouse lung assessed per gram of tissue at 3.7 MBq/mL, iv after 2 mins by gamma counting; assay type: ADME, organism-based; settings: in vivo; outline: as §1
[17] = test system: Lung; assay: Biodistribution in NMRI mouse lung assessed per gram of tissue at 3.7 MBq/mL, iv after 60 mins by gamma counting; assay type: ADME, organism-based; settings: in vivo, 1 h; outline: as §1
[18] = test system: Heart; assay: Biodistribution in NMRI mouse heart at 3.7 MBq/mL, iv after 2 mins by gamma counting; assay type: ADME, organism-based; settings: in vivo; outline: as §1
[19] = test system: Heart; assay: Biodistribution in NMRI mouse heart at 3.7 MBq/mL, iv after 60 mins by gamma counting; assay type: ADME, organism-based; settings: in vivo, 1 h; outline: as §1
[20] = test system: Heart; assay: Biodistribution in NMRI mouse heart assessed per gram of tissue at 3.7 MBq/mL, iv after 2 mins by gamma counting; assay type: ADME, organism-based; settings: in vivo; outline: as §1
[21] = test system: Heart; assay: Biodistribution in NMRI mouse heart assessed per gram of tissue at 3.7 MBq/mL, iv after 60 mins by gamma counting; assay type: ADME, organism-based; settings: in vivo, 1 h; outline: as §1
[22] = test system: Intestine; assay: Biodistribution in NMRI mouse intestine at 3.7 MBq/mL, iv after 2 mins by gamma counting; assay type: ADME, organism-based; settings: in vivo; outline: as §1
[23] = test system: Intestine; assay: Biodistribution in NMRI mouse intestine at 3.7 MBq/mL, iv after 60 mins by gamma counting; assay type: ADME, organism-based; settings: in vivo, 1 h; outline: as §1
[24] = test system: Stomach; assay: Biodistribution in NMRI mouse stomach at 3.7 MBq/mL, iv after 2 mins by gamma counting; assay type: ADME, organism-based; settings: in vivo; outline: as §1
[25] = test system: Stomach; assay: Biodistribution in NMRI mouse stomach at 3.7 MBq/mL, iv after 60 mins by gamma counting; assay type: ADME, organism-based; settings: in vivo, 1 h; outline: as §1
[26] = Biodistribution in NMRI mouse cerebrum at 3.7 MBq/mL, iv after 2 mins by gamma counting; assay type: ADME, organism-based; settings: in vivo; outline: as §1
[27] = Biodistribution in NMRI mouse cerebrum at 3.7 MBq/mL, iv after 60 mins by gamma counting; assay type: ADME, organism-based; settings: in vivo, 1 h; outline: as §1
[28] = Biodistribution in NMRI mouse cerebrum assessed per gram of tissue at 3.7 MBq/mL, iv after 2 mins by gamma counting; assay type: ADME, organism-based; settings: in vivo; outline: as §1
[29] = Biodistribution in NMRI mouse cerebrum assessed per gram of tissue at 3.7 MBq/mL, iv after 60 mins by gamma counting; assay type: ADME, organism-based; settings: in vivo, 1 h; outline: as §1
[30] = test system: Cerebellum; assay: Biodistribution in NMRI mouse cerebellum at 3.7 MBq/mL, iv after 2 mins by gamma counting; assay type: ADME, organism-based; settings: in vivo; outline: as §1
[31] = test system: Cerebellum; assay: Biodistribution in NMRI mouse cerebellum at 3.7 MBq/mL, iv after 60 mins by gamma counting; assay type: ADME, organism-based; settings: in vivo, 1 h; outline: as §1
[32] = test system: Cerebellum; assay: Biodistribution in NMRI mouse cerebellum assessed per gram of tissue at 3.7 MBq/mL, iv after 2 mins by gamma counting; assay type: ADME, organism-based; settings: in vivo; outline: as §1
[33] = test system: Cerebellum; assay: Biodistribution in NMRI mouse cerebellum assessed per gram of tissue at 3.7 MBq/mL, iv after 60 mins by gamma counting; assay type: ADME, organism-based; settings: in vivo, 1 h; outline: as §1
[34] = test system: Blood; assay: Biodistribution in NMRI mouse blood at 3.7 MBq/mL, iv after 2 mins by gamma counting; assay type: ADME, organism-based; settings: in vivo; outline: as §1
[35] = test system: Blood; assay: Biodistribution in NMRI mouse blood at 3.7 MBq/mL, iv after 60 mins by gamma counting; assay type: ADME, organism-based; settings: in vivo, 1 h; outline: as §1
[36] = test system: Blood; assay: Biodistribution in NMRI mouse blood assessed per gram of tissue at 3.7 MBq/mL, iv after 2 mins by gamma counting; assay type: ADME, organism-based; settings: in vivo; outline: as §1
[37] = test system: Blood; assay: Biodistribution in NMRI mouse blood assessed per gram of tissue at 3.7 MBq/mL, iv after 60 mins by gamma counting; assay type: ADME, organism-based; settings: in vivo, 1 h; outline: as §1
[38] = biological target: Amyloid-beta precursor protein (Homo sapiens, UniProt P05067); assay: Displacement of [125I]IMPY from beta-amyloid plaques in Alzheimer's disease patient brain homogenate; assay type: tissue-based
Chain of Amyloid-beta precursor protein (P05067 whole entry): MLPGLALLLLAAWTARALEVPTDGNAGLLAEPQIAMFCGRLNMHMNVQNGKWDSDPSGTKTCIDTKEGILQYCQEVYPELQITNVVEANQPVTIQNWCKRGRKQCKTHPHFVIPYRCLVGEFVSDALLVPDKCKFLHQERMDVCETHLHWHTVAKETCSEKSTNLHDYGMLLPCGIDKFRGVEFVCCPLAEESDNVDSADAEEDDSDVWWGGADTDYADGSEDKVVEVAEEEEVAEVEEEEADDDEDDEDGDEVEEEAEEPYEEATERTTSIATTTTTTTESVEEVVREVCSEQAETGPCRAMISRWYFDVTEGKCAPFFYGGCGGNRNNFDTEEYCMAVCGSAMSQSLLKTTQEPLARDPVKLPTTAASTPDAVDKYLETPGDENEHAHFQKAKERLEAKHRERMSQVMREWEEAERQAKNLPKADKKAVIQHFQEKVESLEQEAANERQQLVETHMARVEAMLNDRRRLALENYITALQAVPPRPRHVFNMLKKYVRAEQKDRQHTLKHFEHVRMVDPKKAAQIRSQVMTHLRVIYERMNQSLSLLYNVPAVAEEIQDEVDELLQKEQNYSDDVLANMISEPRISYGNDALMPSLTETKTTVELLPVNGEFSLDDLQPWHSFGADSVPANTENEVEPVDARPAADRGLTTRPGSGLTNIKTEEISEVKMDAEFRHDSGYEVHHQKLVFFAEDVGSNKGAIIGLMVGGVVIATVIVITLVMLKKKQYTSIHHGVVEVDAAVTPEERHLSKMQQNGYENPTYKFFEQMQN

SMILES: Cc1ccc2nc(-c3ccc([18F])cc3)sc2c1
- Drug uptake [1]: 0.2 %ID
- Drug uptake [2]: 5.8 %ID
- Drug uptake [3]: 2.3 %ID
- Drug uptake [4]: 9.3 % ID/g
- Drug uptake [5]: 3.6 % ID/g
- Drug uptake [6]: 24.8 %ID
- Drug uptake [7]: 51.8 %ID
- Drug uptake [8]: 12 % ID/g
- Drug uptake [9]: 24.6 % ID/g
- Drug uptake [10]: 1.3 %ID
- Drug uptake [11]: 0.1 %ID
- Drug uptake [12]: 4 % ID/g
- Drug uptake [13]: 0.4 % ID/g
- Drug uptake [14]: 3.6 %ID
- Drug uptake [15]: 0.3 %ID
- Drug uptake [16]: 14.4 % ID/g
- Drug uptake [17]: 1.3 % ID/g
- Drug uptake [18]: 0.9 %ID
- Drug uptake [19]: 0.1 %ID
- Drug uptake [20]: 5.4 % ID/g
- Drug uptake [21]: 0.5 % ID/g
- Drug uptake [22]: 8.9 %ID
- Drug uptake [23]: 19.3 %ID
- Drug uptake [24]: 1.3 %ID
- Drug uptake [25]: 1.1 %ID
- Drug uptake [26]: 1.62 %ID
- Drug uptake [27]: 0.07 %ID
- Drug uptake [28]: 5.33 % ID/g
- Drug uptake [29]: 0.27 % ID/g
- Drug uptake [30]: 0.42 %ID
- Drug uptake [31]: 0.04 %ID
- Drug uptake [32]: 5.99 % ID/g
- Drug uptake [33]: 0.39 % ID/g
- Drug uptake [34]: 5.7 %ID
- Drug uptake [35]: 2.8 %ID
- Drug uptake [36]: 2.2 % ID/g
- Drug uptake [37]: 1.1 % ID/g

SMILES: COc1ccc2nc(-c3ccc(F)cc3)sc2c1
- Ki [38]: 2.2 nM

SMILES: Oc1ccc2nc(-c3ccc(F)cc3)sc2c1
- Ki [38]: 22.5 nM

SMILES: Oc1cc(O)c2sc(-c3ccc(F)cc3)nc2c1
- Ki [38]: 776 nM

— ChEMBL document CHEMBL1140929, “Synthesis and evaluation of 18F-labeled 2-phenylbenzothiazoles as positron emission tomography imaging agents for amyloid plaques in Alzheimer's disease” (J Med Chem, 2009)
